This note sets out measurements from ChEMBL document CHEMBL1157178, “Novel thiosemicarbazone derivatives as potential antitumor agents: Synthesis, physicochemical and structural properties, DNA interactions and antiproliferative activity” (Bioorg Med Chem, 2008).

For assay [1], the system named is HEp-2. The assay can be described thus: Antiproliferative activity against human Hep2 cells after 72 hrs by MTT test. Format: functional, cell-based. Conditions: HEp-2, 72 h. The method, boiled down:
(§1)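 Cells grown as monolayers in DMEM with 10% FBS, 2 mM L-glutamine, penicillin and streptomycin at 37 °C, 5% CO2. Seeded on day 0 at 1 · 10⁴/mL (HeLa, Hep-2, MiaPaCa-2, SW620), 2 · 10⁴/mL (MCF-7) or 3 · 10⁴/mL (WI 38). Five dilutions (10^-8 to 5 · 10^-6 mol/l), 72 h, MTT read-out. Quadruplicate, three experiments. IC50 by linear regression of percentage growth.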
On the technique in general: Formazan colour is commonly taken as a measure of viable cells.

Assay [2] has as its system HeLa. The assay can be described thus: Antiproliferative activity against human HeLa cells after 72 hrs by MTT test. Format: functional, cell-based. The method, boiled down:
as §1

The subject of assay [3] is MIA PaCa-2. The assay can be described thus: Antiproliferative activity against human MiaPaCa2 cells after 72 hrs by MTT test. Conditions: MIA PaCa-2, 72 h. Format: functional, cell-based. The method, boiled down: as §1
In assay [4] the test system is SW-620. Nature of the assay: Antiproliferative activity against human SW620 cells after 72 hrs by MTT test. Format: functional, cell-based. Conditions: SW-620, 72 h. The method, boiled down:
as §1

Assay [5] relates to MCF7. Nature of the assay: Antiproliferative activity against human MCF7 cells after 72 hrs by MTT test. It counts as functional, cell-based. Conditions: MCF7, 72 h. The method, boiled down: as §1
Assay [6] deals with WI-38. The assay can be described thus: Antiproliferative activity against human WI38 cells after 72 hrs by MTT test. It counts as functional, cell-based. To be noted: WI-38, 72 h. Put shortly:
as §1

Assay [7] deals with DNA. Nature of the assay: Binding affinity to calf thymus DNA in aqueous solution at pH 7.0 by thermal denaturation. To be noted: Bos taurus. Format: nucleic-acid assay. Put shortly: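 ct-DNA in sodium cacodylate buffer, pH 7.0, I = 0.05 mol dm^-3, concentration taken as phosphate. Compound added at r[compd]/[ct-DNA] = 0.3. Melting followed by absorbance at 260 nm, with ligand absorbance subtracted and curves normalized. Tm taken as the transition midpoint (first derivative or tangent method). ΔTm = Tm(complex) − Tm(free DNA), averaged over at least two runs.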

Molecules are shown by their SMILES. Calls of active or inactive are those of the source. No cut-off for these calls is given here.

For orientation: IC50 means the concentration that inhibits the measured activity by half. Turning to `CCN(CC)c1ccc(/C=N/NC(N)=S)c(O)c1`, the IC50 was 0.9 µM in assay [1]; 2 µM in assay [2]; more than 5 µM in assay [3]; 3 µM in assay [4]; 0.4 µM in assay [5]; 0.2 µM in assay [6].

With `NC(=S)N/N=C/c1ccccc1O`, the result in assay [7] was inactive. Moreover, the IC50 in assay [1] was not below 5 µM; in assay [2] it was not below 5 µM; in assay [3] it was more than 5 µM; in assay [4] it was more than 5 µM; in assay [5] it was not below 5 µM; in assay [6] it was not below 5 µM.

Consider `CCN(CC)c1ccc(/C=N/NC(=S)Nc2ccccc2)c(O)c1`, for which the outcome in assay [7] was inactive. In addition, the IC50 in assay [1] was 0.3 µM; in assay [2], 0.7 µM; in assay [3], 0.2 µM; in assay [4] it was 0.6 µM; in assay [5], 1.2 µM; in assay [6], 0.3 µM.

As to `NC(=S)N/N=C/c1c(O)ccc2ccccc12`, the 50% inhibitory concentration (IC50) in assay [1] was 0.2 µM; in assay [2] it was 0.2 µM; in assay [3] it was more than 5 µM; in assay [4], 4.7 µM; in assay [5] it was more than 5 µM; in assay [6], not below 5 µM.

Consider `Oc1ccccc1/C=N/NC(=S)Nc1ccccc1`, for which the outcome in assay [7] was inactive. For the same molecule, the IC50 in assay [1] stood at 2.4 µM; in assay [2], 1.5 µM; in assay [3] it was 2.4 µM; in assay [4], 2 µM; in assay [5] it was 4 µM; in assay [6] it was 1.3 µM.

Turning to `COc1cccc(/C=N/NC(=S)Nc2ccccc2)c1O`, the IC50 in assay [1] turned out to be 1.6 µM; in assay [2], 1.7 µM; in assay [3], 2.5 µM; in assay [4], 1.6 µM; in assay [5], 3 µM; in assay [6] it was 1.4 µM.
